Rows were chosen to be rich in hits. Some 3.1% of all compounds tested hit in one or more screens of this group.
OX1R antag-1: human HCRTR1 antagonism; CHO/OX1R cells, Fluo-8 calcium fluorescence, orexin A; AID 434989; O43613; 330,000 tested, 0.43% active; inhibition, % at 5 µM;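 active means inhibition above its plate's threshold, mean inhibition of all tested compounds on the plate plus 3 SD, cut at about 37% in these data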;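 further: 0% = orexin A challenge wells and 100% = SB-334867-A antagonist wells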
OX1R antag-2: blocks the human orexin 1 receptor | OX1R-expressing cells, FRET antagonist read-out | inhibition, % at 6.6 µM | 330,000 tested, 1.8% active | AID 485270; in the data active means inhibition mostly above about 38%, no sharp cut-off; inactive means mostly below about 40%;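 further: 0% = agonist challenge alone and 100% = reference antagonist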
GPR7 antagonist: human neuropeptides B/W receptor 1 antagonism; AID 1861; GPR7-expressing cells, fluorescence antagonist assay; inhibition, % at 4.4 µM; 290,000 tested, 1.1% active; in the data active means inhibition above about 16%, passing the limit was not always enough;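 further: cells stimulated with the agonist NPW; 0% = agonist with vehicle and 100% = vehicle without agonist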
Target sequence (P48145 whole entry, looked up): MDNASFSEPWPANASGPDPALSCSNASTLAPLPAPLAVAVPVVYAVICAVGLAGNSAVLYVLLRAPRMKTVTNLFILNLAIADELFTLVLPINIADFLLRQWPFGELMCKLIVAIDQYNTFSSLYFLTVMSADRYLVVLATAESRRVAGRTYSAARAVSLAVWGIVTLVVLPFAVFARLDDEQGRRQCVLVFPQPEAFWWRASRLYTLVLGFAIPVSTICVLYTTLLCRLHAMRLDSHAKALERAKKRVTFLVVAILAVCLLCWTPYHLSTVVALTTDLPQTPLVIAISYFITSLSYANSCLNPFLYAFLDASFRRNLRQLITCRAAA
GalR3 antagonist: human GalR3 antagonism | O60755 | HEK293 GalR3-CNG cAMP membrane potential fluorescence; galR3 body fused to GalR1 C-terminus | inhibition, % at 3 µM | 360,000 tested, 0.44% active | AID 651719;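 active means inhibition above the screen-wide average plus 3 SD, cut at about 13% in these data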;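 further: forskolin and galanin both at EC90 stimulate the cells; cAMP rise reported by CNG channel membrane potential dye signal; 0% = forskolin plus galanin with DMSO and 100% = forskolin alone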
Target sequence (O60755 1-299 limits assumed): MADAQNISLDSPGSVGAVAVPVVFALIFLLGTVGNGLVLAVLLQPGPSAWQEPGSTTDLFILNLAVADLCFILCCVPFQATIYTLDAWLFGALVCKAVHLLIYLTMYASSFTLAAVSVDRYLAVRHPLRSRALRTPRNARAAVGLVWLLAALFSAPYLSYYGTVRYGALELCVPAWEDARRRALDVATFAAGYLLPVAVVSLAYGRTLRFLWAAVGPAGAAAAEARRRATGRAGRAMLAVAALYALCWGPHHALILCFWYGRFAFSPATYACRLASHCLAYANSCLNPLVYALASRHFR
CHO parental Ca: counter-screen: ATP calcium response change in parental CHO cells | parental CHO-K1, ATP-induced calcium, Fluo-8 fluorescence | 330,000 tested, 0.63% active | inhibition, % at 5.6 µM | AID 463079;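 active means inhibition above that plate's mean sample inhibition plus 3 SD, cut at about 26% in these data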;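 further: 0% = ATP-challenged DMSO wells and 100% = DMSO wells without ATP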
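test system = CHO parental line | reagent = ATP stimulus | measured by = intracellular calcium via Fluo-8 no-wash fluorescent dye | control set = ATP and no-ATP DMSO wells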
GPR7 antag cf: confirmation of human GPR7 antagonists; shares compounds with GPR7 antagonist; GPR7-expressing cells, calcium fluorescence antagonist mode; inhibition, % at 4.4 µM; 2,400 tested, 52% active; in the data active means inhibition above about 24%;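 further: stimulated with the GPR7 agonist NPW; 0% = agonist plus vehicle and 100% = vehicle alone without agonist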
MCHR1 antagonist: counter-screen for GPR7 antagonists: antagonists of human MCHR1 | 2,400 tested, 62% active | AID 2148 | shares compounds with GPR7 antagonist | MCHR1-expressing cells, fluorescence antagonist assay | inhibition, % at 4.4 µM; in the data active means inhibition above about 22%;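 further: 0% = vehicle with agonist and 100% = vehicle without agonist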
The depositor's hits bear a star.

Clc1ccccc1Cc1noc(CN2CCN(c3cnccn3)CC2)n1 was read as OX1R antag-1 -18, OX1R antag-2 21, GPR7 antagonist -3, GalR3 antagonist 5 and CHO parental Ca -5.
Screening COCCCNC(=S)N1CCC(NC(=O)Nc2ccc(C)cc2)CC1 returned OX1R antag-1 -6, OX1R antag-2 9, GPR7 antagonist 21*, GalR3 antagonist -5, CHO parental Ca -9, GPR7 antag cf 0 and MCHR1 antagonist 1.
For O=S(=O)(O)c1cccc2c(N=Nc3ccc(O)c4ncccc34)cccc12 the results were OX1R antag-1 -1, OX1R antag-2 -6, GPR7 antagonist -6 and CHO parental Ca 4.
COc1ccc(CCNC(=O)CN(Cc2ccc(Cl)cc2)S(C)(=O)=O)cc1 was read as GPR7 antagonist 25*, GalR3 antagonist -12, GPR7 antag cf 13 and MCHR1 antagonist 13.
`CCCCN1/C(=C/c2ccc3ccccc3[n+]2CC)Sc2ccccc21` gave GPR7 antagonist 85*, GPR7 antag cf 81* and MCHR1 antagonist 79*.
Screening O=S(=O)(c1ccc(Br)cc1)N1CCC2(CC1)OCCO2 returned OX1R antag-1 -3, OX1R antag-2 12, GPR7 antagonist -2, GalR3 antagonist -3 and CHO parental Ca 12.
For CC1=C(C(=O)N(C(C)C)C(C)C)CC(CC(=O)NC2CC2)C(=O)N1Cc1ccc(F)cc1 (configuration not stated) the results were GalR3 antagonist -6.
`CCOc1ccccc1N(C)C(=O)CCS(=O)(=O)c1ccc2c(c1)NC(=O)C(C)S2` (configuration not stated) gave OX1R antag-1 -31, OX1R antag-2 -1, GPR7 antagonist -12, GalR3 antagonist -6 and CHO parental Ca -23.
O=C(C[C@H]1C/C=C\CC[C@@H](Cc2ccc(F)cc2)C(=O)O[C@@H](c2ccccc2)CNC1=O)N[C@@H](CO)Cc1ccccc1 was read as OX1R antag-1 -7, OX1R antag-2 7, GalR3 antagonist -4 and CHO parental Ca -13.
`Cn1c(=O)c(=O)n(C)c2cc(S(=O)(=O)N3CCCC3C(=O)Nc3ccccc3F)ccc21` (configuration not stated) gave OX1R antag-1 -15, OX1R antag-2 2, GPR7 antagonist -8, GalR3 antagonist 6 and CHO parental Ca -6.
`O=C(CCNC(=O)c1ccc([N+](=O)[O-])cc1)Nc1ccc(F)cc1` gave OX1R antag-1 -13, OX1R antag-2 31, GPR7 antagonist 9, GalR3 antagonist -8 and CHO parental Ca -5.
Screening CCOc1ccc2nc(NC(=O)C(NS(=O)(=O)c3cccs3)C(C)C)sc2c1 (configuration not stated) returned OX1R antag-1 -17, OX1R antag-2 9, GPR7 antagonist -10 and CHO parental Ca -19.
COc1cccc([C@@H](NC(=O)C(F)(F)F)[C@@H]2CCCC=C2c2ccccc2)c1 was read as GalR3 antagonist -12.
Screening CC(C)C[C@H]1CN([C@@H](Cc2ccccc2)CN2CCC[C@H]2CN2C(=O)C(=O)NC[C@@H]2Cc2ccccc2)C(=O)C(=O)N1CC1CCCCCC1 returned GalR3 antagonist 2.
For Cc1sc(NC(=O)C2CCCCC2C(=O)O)c(C(N)=O)c1C (configuration not stated) the results were OX1R antag-1 -24, OX1R antag-2 12, GPR7 antagonist 22*, GalR3 antagonist -3, CHO parental Ca -7, GPR7 antag cf -18 and MCHR1 antagonist 3.
`O=C(NCC1CCCO1)C1CCCN(S(=O)(=O)c2cccc(C(F)(F)F)c2)C1` (configuration not stated) gave OX1R antag-1 -19, OX1R antag-2 7, GPR7 antagonist 24*, GalR3 antagonist -9, CHO parental Ca -6, GPR7 antag cf -6 and MCHR1 antagonist 0.
Screening O=C(c1cc2ccccc2o1)N1CCN(C/C=C/c2ccccc2)CC1 returned OX1R antag-1 -13, OX1R antag-2 2, GPR7 antagonist 29*, GalR3 antagonist -1, CHO parental Ca -4, GPR7 antag cf 7 and MCHR1 antagonist 21*.
O=S1(=O)C=C(Sc2ccc(Cl)cc2)c2ccccc2C1Cc1ccc(F)cc1 (configuration not stated) was read as GalR3 antagonist -7.
COc1ccc(NC(=O)c2cn(-c3ccccc3)nc2-c2cc3ccccc3o2)cc1 was read as OX1R antag-1 -13, OX1R antag-2 14, GPR7 antagonist -17, GalR3 antagonist 0 and CHO parental Ca -3.
`CCCC(=O)Nc1ccc(S(=O)(=O)N2CCc3ccccc32)cc1` gave GalR3 antagonist -9.
`Nc1nonc1C(=O)NCCNCc1c(OCc2ccccc2F)ccc2ccccc12` gave OX1R antag-1 2, OX1R antag-2 14, GPR7 antagonist 28*, GalR3 antagonist -14, CHO parental Ca -5, GPR7 antag cf 47* and MCHR1 antagonist 69*.
CN(c1ccc(C(=O)NC2CCCC2)cc1)S(=O)(=O)c1ccc(Cl)cc1 was read as OX1R antag-1 -23, OX1R antag-2 18, GPR7 antagonist 33*, GalR3 antagonist -2, CHO parental Ca -6, GPR7 antag cf 24 and MCHR1 antagonist 16.
For CC1(C)Oc2cc(N)c([N+](=O)[O-])cc2O1 the results were OX1R antag-1 -10, OX1R antag-2 43, GPR7 antagonist -17, GalR3 antagonist 2 and CHO parental Ca 11.
`CCOC(=O)C1=C(CSc2nccn2C)NC(=O)NC1c1cc(C)ccc1C` (configuration not stated) gave OX1R antag-1 -24, OX1R antag-2 15, GPR7 antagonist 1, GalR3 antagonist -6 and CHO parental Ca -12.
Screening N=c1n(CCN2CCCCC2)c2ccccc2n1CC(O)c1cccc(Br)c1 (configuration not stated) returned OX1R antag-1 -25, OX1R antag-2 10, GPR7 antagonist 25*, GalR3 antagonist -9, CHO parental Ca 9, GPR7 antag cf 48* and MCHR1 antagonist 43*.
Screening O=C(N/N=C/c1cccnc1)c1ccccc1NS(=O)(=O)c1cccs1 returned OX1R antag-1 -21, OX1R antag-2 21, GPR7 antagonist -12, GalR3 antagonist -4 and CHO parental Ca -3.
Screening O=C(Nc1ccc([N+](=O)[O-])cc1)c1ccc(Cn2cc([N+](=O)[O-])cn2)cc1 returned OX1R antag-1 19, OX1R antag-2 10, GPR7 antagonist 24*, GalR3 antagonist -1, CHO parental Ca 6, GPR7 antag cf 66* and MCHR1 antagonist 72*.
Screening O=C(Cc1ccc(Cl)cc1)Nc1ccccc1N1CCN(C(=O)c2ccccc2)CC1 returned OX1R antag-1 -9, OX1R antag-2 6, GPR7 antagonist 28*, GalR3 antagonist -8, CHO parental Ca -19, GPR7 antag cf 36* and MCHR1 antagonist 51*.
